Source: PMC6309961 (The Journal of pharmacy and pharmacology, 2017)

Assays:
Assay type in all cases: biochemical
CYP2E1 = CYP2E1 (Homo sapiens, UniProt P05181); assay: index substrate turnover in pooled HLM, HPLC; details: for IC50: human, microsomes
CYP1A2 = biological target: T1, CYP1A2 (Homo sapiens, UniProt P05177); assay: index substrate turnover in pooled HLM, HPLC; details: microsomes
T1 sequence (P05177 2-516): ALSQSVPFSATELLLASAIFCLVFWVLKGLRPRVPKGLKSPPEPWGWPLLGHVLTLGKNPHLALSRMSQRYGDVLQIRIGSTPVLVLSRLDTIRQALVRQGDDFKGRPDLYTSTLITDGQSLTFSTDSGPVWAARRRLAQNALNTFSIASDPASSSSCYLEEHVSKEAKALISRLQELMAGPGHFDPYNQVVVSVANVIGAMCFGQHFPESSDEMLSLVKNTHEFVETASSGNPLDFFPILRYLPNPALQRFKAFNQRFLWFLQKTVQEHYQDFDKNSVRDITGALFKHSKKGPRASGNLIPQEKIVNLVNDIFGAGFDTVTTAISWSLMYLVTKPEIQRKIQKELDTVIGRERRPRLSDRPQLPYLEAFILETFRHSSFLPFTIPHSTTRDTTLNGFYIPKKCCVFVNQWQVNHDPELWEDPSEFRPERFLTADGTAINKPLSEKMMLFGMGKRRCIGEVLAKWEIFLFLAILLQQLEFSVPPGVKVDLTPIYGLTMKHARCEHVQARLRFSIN
How it was run: (§1)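 Pooled HLMs (53 donors) in 50 mm phosphate pH 7.5 with 5 mm MgCl2, 0.5 mm NADP and an isocitrate/isocitric dehydrogenase regenerating system. Test compound at 0–600 μm (eight levels) was dried, reconstituted in 1% methanol, with or without 20-min 37°C preincubation. Substrates: phenacetin (1A2), bupropion (2B6), taxol (2C8), dextromethorphan (2D6). Acetonitrile stop (acidified for 2B6) with IS; HPLC-UV/fluorescence; duplicates; hyperbolic nonlinear-regression IC50.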

UGT1A6 = biological target: T2, UGT1A6 (Homo sapiens, UniProt P19224); assay: glucuronidation of index substrate in pooled HLM, HPLC-UV; details: without preincubation; pH 7.5, 10 mM UDPGA, alamethicin
T2 sequence (P19224 27-532): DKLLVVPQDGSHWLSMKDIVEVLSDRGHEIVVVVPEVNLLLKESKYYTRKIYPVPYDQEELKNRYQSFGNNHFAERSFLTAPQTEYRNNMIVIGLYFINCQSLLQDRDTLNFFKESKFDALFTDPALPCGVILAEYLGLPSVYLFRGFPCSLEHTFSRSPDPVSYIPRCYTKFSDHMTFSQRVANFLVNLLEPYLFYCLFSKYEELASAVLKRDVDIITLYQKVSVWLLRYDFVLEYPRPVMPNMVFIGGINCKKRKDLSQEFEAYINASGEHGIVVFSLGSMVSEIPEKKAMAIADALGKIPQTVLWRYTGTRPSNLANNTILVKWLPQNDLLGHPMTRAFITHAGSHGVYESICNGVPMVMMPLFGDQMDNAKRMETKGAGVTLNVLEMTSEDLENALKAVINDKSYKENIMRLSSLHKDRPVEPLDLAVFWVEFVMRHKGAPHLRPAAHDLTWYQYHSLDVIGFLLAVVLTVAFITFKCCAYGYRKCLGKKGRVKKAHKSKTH

UGT2B7 = biological target: T3, UGT2B7 (Homo sapiens, UniProt P16662); assay: glucuronidation of index substrate in pooled HLM, HPLC-UV; details: without preincubation; pH 7.5, 10 mM UDPGA, alamethicin
T3 sequence (P16662 24-529): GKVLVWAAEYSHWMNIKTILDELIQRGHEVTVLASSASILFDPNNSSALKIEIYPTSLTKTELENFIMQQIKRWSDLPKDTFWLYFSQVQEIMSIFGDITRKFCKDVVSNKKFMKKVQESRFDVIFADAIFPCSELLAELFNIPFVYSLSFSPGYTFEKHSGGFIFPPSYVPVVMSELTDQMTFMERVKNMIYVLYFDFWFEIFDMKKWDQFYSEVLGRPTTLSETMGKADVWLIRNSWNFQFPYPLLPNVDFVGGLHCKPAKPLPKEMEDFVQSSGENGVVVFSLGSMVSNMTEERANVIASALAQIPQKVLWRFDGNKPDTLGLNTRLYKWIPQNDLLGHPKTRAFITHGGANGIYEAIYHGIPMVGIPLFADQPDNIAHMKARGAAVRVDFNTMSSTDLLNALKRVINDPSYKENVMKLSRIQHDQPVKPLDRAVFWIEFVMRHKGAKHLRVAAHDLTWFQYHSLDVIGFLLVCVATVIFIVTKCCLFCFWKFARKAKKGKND
How it was run: (§2)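 Pooled HLMs (53 donors, 50–500 μg/ml) in 50 mm phosphate pH 7.5 with 5 mm MgCl2 and alamethicin […]. Test compound at 0–250 μm (seven levels) was dried, reconstituted in 1% methanol and not preincubated. Reactions started with UDPGA (10 mm final). Substrates: AZT (UGT2B7), oxazepam (UGT2B15). Acetonitrile stop (acidified for UGT2B7) with IS; HPLC-UV; duplicates; IC50 by nonlinear regression.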

CYP2C19 = CYP2C19 (Homo sapiens, UniProt P33261); assay: index substrate turnover in pooled HLM, HPLC; details: microsomes
CYP2C19, sequence (P33261 whole entry): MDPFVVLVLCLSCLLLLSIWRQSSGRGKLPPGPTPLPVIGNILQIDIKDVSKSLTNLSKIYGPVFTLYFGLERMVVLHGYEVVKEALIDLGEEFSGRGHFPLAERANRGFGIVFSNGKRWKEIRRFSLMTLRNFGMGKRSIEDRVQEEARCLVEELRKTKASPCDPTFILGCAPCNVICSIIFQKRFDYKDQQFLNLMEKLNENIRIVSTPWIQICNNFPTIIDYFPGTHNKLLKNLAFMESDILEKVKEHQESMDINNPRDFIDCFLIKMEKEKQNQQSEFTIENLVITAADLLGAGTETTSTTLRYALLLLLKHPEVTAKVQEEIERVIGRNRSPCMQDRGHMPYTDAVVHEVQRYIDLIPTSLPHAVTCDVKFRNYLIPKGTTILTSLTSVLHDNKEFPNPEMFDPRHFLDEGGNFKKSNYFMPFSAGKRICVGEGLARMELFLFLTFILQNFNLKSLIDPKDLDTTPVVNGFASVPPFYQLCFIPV

CYP2B6 = biological target: T4, CYP2B6 (Homo sapiens, UniProt P20813); assay: index substrate turnover in pooled HLM, HPLC; details: microsomes
T4 sequence (P20813 1-491): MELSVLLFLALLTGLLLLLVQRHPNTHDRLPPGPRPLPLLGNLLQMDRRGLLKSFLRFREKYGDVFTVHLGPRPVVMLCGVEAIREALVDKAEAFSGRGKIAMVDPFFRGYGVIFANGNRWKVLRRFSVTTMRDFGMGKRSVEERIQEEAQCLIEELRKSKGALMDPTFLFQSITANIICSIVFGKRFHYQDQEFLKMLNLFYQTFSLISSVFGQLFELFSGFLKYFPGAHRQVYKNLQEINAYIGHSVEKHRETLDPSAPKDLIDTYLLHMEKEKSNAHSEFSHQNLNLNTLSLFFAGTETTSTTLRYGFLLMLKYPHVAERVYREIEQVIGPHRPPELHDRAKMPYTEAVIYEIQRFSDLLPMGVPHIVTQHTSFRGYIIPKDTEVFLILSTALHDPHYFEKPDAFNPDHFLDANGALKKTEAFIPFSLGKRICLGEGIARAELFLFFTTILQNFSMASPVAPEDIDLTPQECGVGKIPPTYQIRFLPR
How it was run: as §1

CYP2C8 = biological target: T5, CYP2C8 (Homo sapiens, UniProt P10632); assay: index substrate turnover in pooled HLM, HPLC; details: microsomes
T5 sequence (P10632 1-490): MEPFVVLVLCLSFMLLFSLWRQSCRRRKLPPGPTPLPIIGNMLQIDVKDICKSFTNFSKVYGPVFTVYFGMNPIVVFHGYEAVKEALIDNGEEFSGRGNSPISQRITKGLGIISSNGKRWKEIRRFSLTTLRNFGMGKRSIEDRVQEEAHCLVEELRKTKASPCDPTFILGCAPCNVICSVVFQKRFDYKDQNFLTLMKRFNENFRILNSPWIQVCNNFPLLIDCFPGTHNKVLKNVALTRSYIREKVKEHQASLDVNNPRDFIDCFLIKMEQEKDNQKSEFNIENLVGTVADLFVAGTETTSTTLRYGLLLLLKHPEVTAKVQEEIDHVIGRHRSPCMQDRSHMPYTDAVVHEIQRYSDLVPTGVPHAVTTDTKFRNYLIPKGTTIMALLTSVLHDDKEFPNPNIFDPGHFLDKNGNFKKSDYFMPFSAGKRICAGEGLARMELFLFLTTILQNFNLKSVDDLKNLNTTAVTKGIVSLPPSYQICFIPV
How it was run: as §1

UGT2B15 = biological target: T6, UGT2B15 (Homo sapiens, UniProt P54855); assay: glucuronidation of index substrate in pooled HLM, HPLC-UV; details: without preincubation; pH 7.5, 10 mM UDPGA, alamethicin
T6 sequence (P54855 24-530): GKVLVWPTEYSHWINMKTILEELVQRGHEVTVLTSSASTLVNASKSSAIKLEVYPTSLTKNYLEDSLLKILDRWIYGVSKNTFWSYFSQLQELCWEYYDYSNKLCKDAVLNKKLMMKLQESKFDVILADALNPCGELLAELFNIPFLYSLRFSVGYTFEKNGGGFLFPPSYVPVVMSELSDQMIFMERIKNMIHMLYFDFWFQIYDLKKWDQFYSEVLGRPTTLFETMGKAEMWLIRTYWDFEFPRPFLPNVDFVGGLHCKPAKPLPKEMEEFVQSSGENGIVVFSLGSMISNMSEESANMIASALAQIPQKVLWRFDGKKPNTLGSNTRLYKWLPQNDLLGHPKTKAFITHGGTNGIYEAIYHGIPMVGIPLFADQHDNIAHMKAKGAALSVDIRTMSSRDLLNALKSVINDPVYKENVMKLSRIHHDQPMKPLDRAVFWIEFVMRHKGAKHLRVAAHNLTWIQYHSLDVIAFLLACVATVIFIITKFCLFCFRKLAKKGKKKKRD
How it was run: as §2

CYP2C9 = CYP2C9 (Homo sapiens, UniProt P11712); assay: index substrate turnover in pooled HLM, HPLC; details: microsomes
CYP2C9, sequence (P11712 whole entry): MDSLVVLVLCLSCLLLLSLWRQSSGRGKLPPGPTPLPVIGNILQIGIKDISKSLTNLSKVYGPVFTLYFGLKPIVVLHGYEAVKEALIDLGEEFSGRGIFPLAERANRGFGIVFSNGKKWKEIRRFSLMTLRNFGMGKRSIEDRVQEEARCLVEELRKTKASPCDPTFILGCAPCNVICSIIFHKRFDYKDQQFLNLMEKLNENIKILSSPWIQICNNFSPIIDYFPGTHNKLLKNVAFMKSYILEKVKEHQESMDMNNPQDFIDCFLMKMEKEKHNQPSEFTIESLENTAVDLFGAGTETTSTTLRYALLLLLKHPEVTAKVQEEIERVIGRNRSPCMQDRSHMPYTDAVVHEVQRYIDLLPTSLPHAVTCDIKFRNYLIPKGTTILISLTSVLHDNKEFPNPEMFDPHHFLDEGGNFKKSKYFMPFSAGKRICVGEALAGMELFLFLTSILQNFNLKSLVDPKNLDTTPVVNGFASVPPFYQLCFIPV

CYP2D6 = CYP2D6 (Homo sapiens, UniProt P10635); assay: index substrate turnover in pooled HLM, HPLC; details: microsomes
CYP2D6, sequence (P10635 whole entry): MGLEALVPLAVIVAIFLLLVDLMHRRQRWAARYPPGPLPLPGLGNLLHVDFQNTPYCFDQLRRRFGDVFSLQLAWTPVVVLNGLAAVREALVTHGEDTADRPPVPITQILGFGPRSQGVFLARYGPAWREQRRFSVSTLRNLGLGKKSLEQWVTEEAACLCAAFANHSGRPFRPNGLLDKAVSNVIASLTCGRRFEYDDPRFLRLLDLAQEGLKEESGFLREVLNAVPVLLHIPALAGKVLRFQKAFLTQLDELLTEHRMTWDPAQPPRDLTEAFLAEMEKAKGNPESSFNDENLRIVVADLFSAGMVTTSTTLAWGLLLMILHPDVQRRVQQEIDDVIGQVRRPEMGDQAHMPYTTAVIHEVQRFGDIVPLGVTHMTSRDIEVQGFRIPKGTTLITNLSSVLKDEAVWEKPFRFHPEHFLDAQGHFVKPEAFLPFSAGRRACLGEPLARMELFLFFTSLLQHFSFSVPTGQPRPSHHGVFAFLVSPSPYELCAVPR
How it was run: as §1

[1] = without preincubation, 37 °C, solvent effect

CYP2E1, sequence (P05181 whole entry): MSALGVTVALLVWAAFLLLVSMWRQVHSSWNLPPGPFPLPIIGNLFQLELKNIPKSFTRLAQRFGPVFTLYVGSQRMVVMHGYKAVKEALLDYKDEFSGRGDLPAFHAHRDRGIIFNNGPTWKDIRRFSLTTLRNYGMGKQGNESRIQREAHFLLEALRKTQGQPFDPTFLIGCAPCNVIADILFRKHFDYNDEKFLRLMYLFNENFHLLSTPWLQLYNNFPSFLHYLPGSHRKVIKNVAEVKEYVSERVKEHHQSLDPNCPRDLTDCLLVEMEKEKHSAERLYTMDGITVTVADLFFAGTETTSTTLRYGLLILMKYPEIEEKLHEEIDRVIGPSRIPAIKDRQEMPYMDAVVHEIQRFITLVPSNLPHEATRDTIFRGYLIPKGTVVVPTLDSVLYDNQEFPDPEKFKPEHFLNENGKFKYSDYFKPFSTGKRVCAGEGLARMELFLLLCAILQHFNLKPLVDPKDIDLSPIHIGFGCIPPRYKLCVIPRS

Row | DMSO / W/O (%) (CYP2E1; [1]) | IC50 (CYP1A2) [µM] | IC50 (UGT1A6) [µM] | IC50 (UGT2B7) [µM] | IC50 (CYP2C19) [µM] | IC50 (CYP2B6) [µM] | IC50 (CYP2E1) [µM] | IC50 (CYP2C8) [µM] | IC50 (UGT2B15) [µM] | IC50 (CYP2C9) [µM] | IC50 (CYP2D6) [µM] | MEOH / W/O (%) (CYP2E1; [1]) | Structure (SMILES)
1 | 0.06 % (v/v) | – | – | – | – | – | – | – | – | – | – | – | C[S+](C)[O-] [DMSO]
2 | – | 3.5 | > 250 | > 250 | 47.9 | 103 | 89.3 | 2.5 | > 250 | 28.9 | 153 | – | O=c1cc(-c2ccc(O)c(O)c2)oc2cc(O)cc(O)c12 [luteolin]
3 | – | 5.2 | – | – | 140 | 89.2 | 66.2 | 2.4 | > 250 | – | 234 | – | O=c1c(O)c(-c2ccc(O)c(O)c2)oc2cc(O)cc(O)c12 [quercetin]
4 | – | – | – | – | – | – | – | – | – | – | – | 0.63 % (v/v) | CO [methanol]
